Assays:
Rattus norvegicus [1] = assay: Biodistribution of I-125 labeled compound in rat lungs, 1 hr after intravenous injection. value expressed in average % dose per organ; value may range from 14.0 to 17.9; assay type: ADME, organism-based, Lung; conditions: in vivo
Rattus norvegicus [2] = assay: Biodistribution of I-125 labeled compound in rat heart, 1 hr after intravenous injection. value expressed in average % dose per organ; value may range from 1.54 to 1.76; assay type: ADME, organism-based; conditions: in vivo
Rattus norvegicus [3] = assay: Biodistribution of I-125 labeled compound in rat liver, 1 hr after intravenous injection. value expressed in average % dose per organ; value may range from 8.10 to 10.6; assay type: ADME, organism-based; conditions: in vivo
Rattus norvegicus [4] = assay: Biodistribution of I-125 labeled compound in rat lungs, 2 min after intravenous injection. value expressed in average % dose per organ; value may range from 36.9 to 42.9; assay type: ADME, organism-based, Lung; conditions: in vivo
[5] = The protein binding ability of compound was expressed in Percent free; assay type: ADME; conditions: read-out: % free
Summary of the method: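 Binding to pooled human serum was measured by equilibrium dialysis. 0.4 mL serum and 0.4 mL 0.15 M phosphate buffer, pH 7.4, were separated by a membrane, and 0.025 μCi radiolabeled diamine was added on the buffer side. Cells were rotated at 37 °C for 18 h, and aliquots from both sides were weighed and counted. % free = buffer/serum radioactivity concentration ratio × 100. The membrane was also counted.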

Rattus norvegicus [6] = assay: Biodistribution of I-125 labeled compound in rat thyroid, 2 min after intravenous injection. value expressed in average % dose per organ; value may range from 0.13 to 0.20; assay type: ADME, organism-based, Thyroid gland; conditions: in vivo
Rattus norvegicus [7] = assay: Biodistribution of I-125 labeled compound in rat muscle, 2 min after intravenous injection. value expressed in average % dose per organ; value may range from 7.52 to 9.77; assay type: ADME, organism-based, Muscle tissue; conditions: in vivo
Rattus norvegicus [8] = assay: Biodistribution of I-125 labeled compound in rat blood, 2 min after intravenous injection. value expressed in average % dose per organ; value may range from 4.84 to 5.25; assay type: ADME, organism-based; conditions: in vivo
Rattus norvegicus [9] = species on record: Rattus norvegicus; assay: Distribution coefficient at pH 7.0 in rat; assay type: ADME, organism-based
Summary of the method: (§1)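 Octanol/buffer partition: I-125 labeled diamine mixed with 3 g each of 1-octanol and 0.1 M phosphate buffer at pH 7.0 or 7.4, vortexed 3× 1 min, centrifuged 5 min. Two 0.5 g samples of each layer counted. Value is cpm/g octanol over cpm/g buffer, usually repeated three times.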

Rattus norvegicus [10] = assay: Biodistribution of I-125 labeled compound in rat heart, 2 min after intravenous injection. value expressed in average % dose per organ; value may range from 1.95 to 2.54; assay type: ADME, organism-based; conditions: in vivo
Rattus norvegicus [11] = assay: Biodistribution of I-125 labeled compound in rat thyroid, 1 hr after intravenous injection. value expressed in average % dose per organ; value may range from 0.18 to 0.25; assay type: ADME, organism-based, Thyroid gland; conditions: in vivo
Rattus norvegicus [12] = assay: Biodistribution of I-125 labeled compound in rat blood, 1 hr after intravenous injection. value expressed in average % dose per organ; value may range from 1.13 to 1.60; assay type: ADME, organism-based; conditions: in vivo
Rattus norvegicus [13] = assay: Biodistribution of I-125 labeled compound in rat muscle, 1 hr after intravenous injection. value expressed in average % dose per organ; value may range from 11.9 to 16.0; assay type: ADME, organism-based, Muscle tissue; conditions: in vivo
Rattus norvegicus [14] = assay: Biodistribution of I-125 labeled compound in rat brain, 1 hr after intravenous injection. value expressed in average % dose per organ; value may range from 1.39 to 1.47; assay type: ADME, organism-based; conditions: in vivo
Rattus norvegicus [15] = assay: Biodistribution of I-125 labeled compound in rat brain, 2 min after intravenous injection. value expressed in average % dose per organ; value may range from 1.28 to 1.56; assay type: ADME, organism-based; conditions: in vivo
Rattus norvegicus [16] = assay: Biodistribution of I-125 labeled compound in rat liver, 2 min after intravenous injection. value expressed in average % dose per organ; value may range from 8.10 to 8.95; assay type: ADME, organism-based; conditions: in vivo
Rattus norvegicus [17] = species on record: Rattus norvegicus; assay: Distribution coefficient at pH 7.4 in rat; assay type: ADME, organism-based; summary of the method: as §1
Rattus norvegicus [18] = assay: Biodistribution of I-125 labeled compound in rat brain to blood ratio, 2 m in after intravenous injection. value expressed in % dose per gram ratio; assay type: ADME, organism-based
Summary of the method: (§2)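 Rats given I-125 diamine iv; tissue activity at 2 min or 1 h compared with diluted injected-dose aliquots. % dose per gram approximated as % dose per organ divided by mean organ weight (brain 1.65 g; blood 18 g). Ratio taken from the per-gram values.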

Rattus norvegicus [19] = assay: Biodistribution of I-125 labeled compound in rat brain to blood ratio, 1 hr after intravenous injection. value expressed in % dose per gram ratio; assay type: ADME, organism-based; summary of the method: as §2

With `CCC(C)c1cc(I)cc(CNCCCN(C)C)c1O` (centres undefined) the “Average dose per organ” value (Rattus norvegicus [1]) was 15.8%, the “Average dose per organ” value (Rattus norvegicus [2]) was 1.68% and the “Average dose per organ” value (Rattus norvegicus [3]) was 9.74%. The “Average dose per organ” value (Rattus norvegicus [4]) was 39.8%, the fraction unbound [5] was 0.0762 and the “Average dose per organ” value (Rattus norvegicus [6]) was 0.16%. For the same compound, the “Average dose per organ” value (Rattus norvegicus [7]) was 8.38%, the “Average dose per organ” value (Rattus norvegicus [8]) was 5.05% and the Distribution coefficient (Rattus norvegicus [9]) was 77.4. The “Average dose per organ” value (Rattus norvegicus [10]) was 2.15%, the “Average dose per organ” value (Rattus norvegicus [11]) was 0.22% and the “Average dose per organ” value (Rattus norvegicus [12]) was 1.33%. For the same compound, the “Average dose per organ” value (Rattus norvegicus [13]) was 13.3%, the “Average dose per organ” value (Rattus norvegicus [14]) was 1.43% and the “Average dose per organ” value (Rattus norvegicus [15]) was 1.39%. For the same compound, the “Average dose per organ” value (Rattus norvegicus [16]) was 8.65%, the Distribution coefficient (Rattus norvegicus [17]) was 389 and the Ratio (Rattus norvegicus [18]) was 2.96%. The Ratio (Rattus norvegicus [19]) was 11.5%.
